Consider 14 compounds from ChEMBL document CHEMBL1129350, “Hypoxia-selective antitumor agents. 13. Effects of acridine substitution on the hypoxia-selective cytotoxicity and metabolic reduction of the bis-bioreductive agent nitracrine N-oxide” (J Med Chem, 1996).

The subject of experiment [1] is CHO-AA8. Put plainly: Inhibitory activity against aerobic growth of AA8 cells. It counts as functional, cell-based. As to conditions: Cricetulus griseus. The method in brief:
(§1)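 Growth inhibition: 200 log-phase AA8 or 300 UV4 cells were seeded per well. One day later they were exposed to drug for 18 h under aerobic conditions (5% CO₂) in αMEM with 5% fetal calf serum. Cell mass was measured as protein by methylene blue staining 72–78 h after drug removal. IC50 is the concentration reducing cell mass to 50% of the mean of eight controls on the same plate. HF is IC50(AA8)/IC50(UV4).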

Experiment [2] deals with CHO-AA8. Kind of experiment: Concentration needed to reduce cell survival to 10% of control values, using 1 hour exposure of plateau phase AA8 cells at 10e6 cells/ml. It is filed as functional, Cricetulus griseus. In short, it runs like this:
(§2)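 Plateau-phase AA8 cells at 10⁶/mL in magnetically stirred 10 mL suspensions in αMEM with 5% fetal calf serum, continuously gassed with 5% CO₂ in air or N₂. Cells and drug solutions were pre-equilibrated under the gas phase for 60 min before mixing, then exposed for 1 h. Clonogenic survival was read as plating efficiency. C10 is the concentration lowering plating efficiency to 10% of concurrent untreated controls. The air/N₂ ratio is C10(air)/C10(N₂).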

The next experiment relates to Mus musculus. Kind of experiment: Maximum tolerated ip dose for male C3H/HeN mice. It is filed as functional. In short, it runs like this:
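Compounds formulated in water, injected ip at 0.01 mL/g into male C3H/HeN mice (20–25 g); groups of six mice, dose increments of 1.33-fold, observed 28 days. MTD taken as highest dose causing no deaths or unacceptable morbidity.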

The nature of experiment [3]: Spheroid resistance factor which is defined as the ratio C10 (intact)/ C10 (dissociated) EMT6 cells. It is filed as functional. In short, it runs like this: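 EMT6/Ak spheroids were grown in αMEM with 10% FBS in spinner flasks to about 1000–1400 μm diameter. For dissociated cells, spheroids were treated with pronase 0.5 mg/mL and DNAase I 1 mg/mL for 30 min at 37 °C, washed, then exposed to drug for 1 h. Intact spheroids were exposed at 1 spheroid/mL in stirred vials for 1 h before dissociation and plating. Both exposures used about 2 × 10⁵ cells/mL, 5% CO₂/20% O₂, 37 °C. C10 was interpolated from at least four concentrations per survival curve. SRF is C10(intact)/C10(dissociated). Results are mean ± SEM of independent experiments.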

Experiment [4] in a line: Inhibitory activity against aerobic growth of UV4cells, Hypersensitivity factor is the ratio of IC50(AA8) to IC50(UV4). It is filed as functional. In short, it runs like this:
as §1

Experiment [5] is described as follows: Air/N2 ratio = C10(air)/C10(nitrogen). The method in brief:
as §2

For another experiment, the system named is EMT6 (Mus musculus). Kind of experiment: Concentration resulting in 10% survival in dissociated EMT6 spheroid cell suspension.

In the experiment on CHO-AA8 [1], `COc1ccc([N+](=O)[O-])c2c(NCCC[N+](C)(C)[O-])c3ccccc3nc12` returned an IC50 of 130 µM. Also, the C10 with CHO-AA8 [2] is 15700 µM; with EMT6 (Mus musculus) it was 300 µM. Besides, the MTD in the experiment on Mus musculus was 100 µM/kg. For the same compound, the Ratio in experiment [3] is 1.9; in experiment [4] it was 43; in experiment [5], 1250.
The compound `COc1cc(OC)c2nc3ccccc3c(NCCC[N+](C)(C)[O-])c2c1[N+](=O)[O-]` registered an IC50 in the experiment on CHO-AA8 [1] of 1960 µM. In the experiment with CHO-AA8 [2], this compound came in with a C10 of 20000 µM. The compound further came in with an MTD in the experiment on Mus musculus of 800 µM/kg. The Ratio was 0.9 in experiment [4] and 1.2 in experiment [5].
Take `Cc1ccc([N+](=O)[O-])c2c(NCCCN(C)C)c3ccccc3nc12`: in the experiment with CHO-AA8 [1], half-maximal inhibition (IC50) was put at 0.053 µM. Further, the C10 in the experiment with CHO-AA8 [2] turned out to be 1.5 µM. In addition, the MTD in the experiment on Mus musculus came to 0.2 µM/kg. For the same compound, the figures for the Ratio in experiment [4] and in experiment [5] were 13 and 6.9, respectively.
`CN(C)CCCNc1c2ccccc2nc2cccc([N+](=O)[O-])c12` [NITRACRINE]: the C10 in the experiment with CHO-AA8 [2] was 0.4 µM; in the experiment with EMT6 (Mus musculus) it was 0.11 µM. For the same compound, the MTD in the experiment with Mus musculus is 0.3 µM/kg. The Ratio in experiment [3] was 10.7; in experiment [4], 15; in experiment [5] it was 5.1.
Regarding `Cc1cccc2c(NCCC[N+](C)(C)[O-])c3c([N+](=O)[O-])ccc(C)c3nc12`, 6.8 µM corresponded to half-maximal inhibition with CHO-AA8 [1] (IC50). Besides, the C10 in the experiment with CHO-AA8 [2] was found to be 60 µM. Moreover, the MTD with Mus musculus was 15 µM/kg. Also, the Ratio in experiment [4] came out at 32; in experiment [5], 54.
Turning to `Cc1ccc([N+](=O)[O-])c2c(NCCC[N+](C)(C)[O-])c3ccccc3nc12`, in the experiment on CHO-AA8 [1], half-maximal inhibition (IC50) required 5.4 µM. Moreover, the C10 with CHO-AA8 [2] was determined as 47 µM. In the experiment with Mus musculus, this compound yielded an MTD of 15 µM/kg. The values for the Ratio in experiment [4] and in experiment [5] were 29 and 150, respectively.
In the case of `COc1ccc2nc3ccccc3c(NCCCN(C)C)c2c1[N+](=O)[O-]`, the IC50 in the experiment on CHO-AA8 [1] worked out at 2.9 µM. The compound further yielded a C10 with CHO-AA8 [2] of more than 60 µM. The Ratio in experiment [4] was determined as 4.6.
`COc1ccc2nc3ccccc3c(NCCC[N+](C)(C)[O-])c2c1[N+](=O)[O-]` displayed an IC50 in the experiment with CHO-AA8 [1] of 84 µM. Moreover, in the experiment on CHO-AA8 [2], the C10 is more than 300 µM. In addition, in the experiment on Mus musculus, the MTD was determined as 300 µM/kg.
Regarding `C[N+](C)([O-])CCCNc1c2ccccc2nc2cccc([N+](=O)[O-])c12`, half-maximal inhibition with CHO-AA8 [1] (IC50) was put at 2.7 µM. Further, the C10 in the experiment with CHO-AA8 [2] was 61 µM; in the experiment on EMT6 (Mus musculus) it was 1.9 µM. The compound also displayed an MTD with Mus musculus of 15 µM/kg. In addition, the Ratio in experiment [3] was determined as 7; in experiment [4], 15; in experiment [5], 820.
The compound `COc1ccc([N+](=O)[O-])c2c(NCCCN(C)C)c3ccccc3nc12` returned an IC50 in the experiment with CHO-AA8 [1] of 0.47 µM. Also, the C10 stood at 16 µM in the experiment with CHO-AA8 [2] and 1.7 µM with EMT6 (Mus musculus). Besides, in the experiment with Mus musculus, the MTD was determined as 15 µM/kg. Further, the Ratio in experiment [3] was 7.7; in experiment [4] it was 14; in experiment [5], 11.
`COc1cc(OC)c2nc3ccccc3c(NCCCN(C)C)c2c1[N+](=O)[O-]` displayed an IC50 with CHO-AA8 [1] of 47 µM. The C10 in the experiment on CHO-AA8 [2] was found to be 500 µM. The same compound displayed an MTD in the experiment on Mus musculus of 300 µM/kg. The Ratio in experiment [4] was 1.3; in experiment [5] it was 2.3.
Regarding `Cc1cccc2c(NCCCN(C)C)c3c([N+](=O)[O-])ccc(C)c3nc12`, the IC50 with CHO-AA8 [1] amounted to 0.19 µM. In the experiment on CHO-AA8 [2], this compound had a C10 of 9.6 µM. The compound further yielded an MTD with Mus musculus of 20 µM/kg. The Ratio in experiment [4] was found to be 22; in experiment [5], 11.
Compound `COc1cccc2c(NCCCN(C)C)c3c([N+](=O)[O-])ccc(OC)c3nc12` showed an IC50 in the experiment on CHO-AA8 [1] of 0.51 µM. Moreover, in the experiment with CHO-AA8 [2], the C10 came out at 47 µM. The MTD in the experiment with Mus musculus was determined as 100 µM/kg. Also, the results for the Ratio in experiment [4] and in experiment [5] were 11 and 14, respectively.
`COc1cccc2c(NCCC[N+](C)(C)[O-])c3c([N+](=O)[O-])ccc(OC)c3nc12` returned an IC50 in the experiment on CHO-AA8 [1] of 150 µM. The C10 in the experiment on CHO-AA8 [2] came out at 59000 µM. Moreover, in the experiment with Mus musculus, the MTD stood at 450 µM/kg. For the same compound, the values for the Ratio in experiment [4] and in experiment [5] were 14 and 2770, respectively.
